Source: PubChem (several laboratories)
A selection: hits, their analogues and other compounds. The true share with any hit is near 1%.
Efa HMGR inh: blocks class II HMG-CoA reductase of Enterococcus faecalis; purified E. faecalis HMGR, NADPH absorbance 340 nm kinetic; inhibition, % at 10 µM; 190,000 compounds, 0.41% hits; AID 1066;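 active means inhibition above a set limit, the median over all tested compounds plus 3 SD, cut at about 9.5% in these data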;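 further: enzyme runs in reverse so mevalonate oxidation gives rising NADPH absorbance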
PERK inh: inhibitors of human PERK kinase; Q9NZJ5; CHO PERK-DD fusion, SEAP luminescence translation reporter; inhibition, % at 5.6 µM; 220,000 compounds, 0.17% hits; AID 1416;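 active means inhibition above the mean inhibition of all tested compounds plus 3 SD, set separately per screening campaign, cut at about 2.9% in these data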;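 further: PERK kinase domain activated by AP20187 dimerizer at 100 nM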
L929 necroptosis: blocks zVAD induced death of L929 cells. L929 zVAD necroptosis rescue, ATP luminescence, 24 h; with zVAD 60 µM. viability rescue, % at 10 µM. 220,000 compounds, 0.38% hits;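 active means activation, scaled between plate controls, above about 75%, limit read from the data; inactive means activation under that limit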
Rad51 HR inh: Rad51 (human) homologous recombination inhibition | 200,000 compounds, 0.085% hits | Q06609 | AID 1385 | hRad51 DNA strand exchange, fluorescence dequenching | inhibition, % at 10 µM;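 active means inhibition above 40% at the single screening dose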
Target sequence (Q06609 whole entry, looked up): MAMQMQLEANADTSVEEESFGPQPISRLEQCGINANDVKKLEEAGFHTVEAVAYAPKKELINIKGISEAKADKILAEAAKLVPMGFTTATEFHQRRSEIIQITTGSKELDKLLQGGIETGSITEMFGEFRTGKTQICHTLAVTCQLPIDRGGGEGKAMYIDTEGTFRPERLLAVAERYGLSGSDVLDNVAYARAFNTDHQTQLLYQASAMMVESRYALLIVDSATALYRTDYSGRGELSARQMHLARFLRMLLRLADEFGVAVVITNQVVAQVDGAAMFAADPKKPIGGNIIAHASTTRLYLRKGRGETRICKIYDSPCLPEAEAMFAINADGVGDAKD
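Test system – preformed human Rad51 ssDNA filaments · Reagent – Donor/quencher-labelled 47-bp dsDNA substrate · Incubation – 37 °C 15-min filament assembly, 30-min compound preincubation, 15-min exchange · Signal – FRET fluorescence dequenching, excitation 485 nm, emission 520 nm · Read-out – percent inhibition from fluorescence, normalised to plate control and blank means · Benchmarks – plate control and blank wells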
TNF necrop inh: TNF-alpha cell death inhibition in Jurkat FADD-/- cells; activation (protection from cell death), % at 10 µM; 220,000 compounds, 0.068% hits; Jurkat FADD-/- TNF necroptosis rescue, ATP luminescence, 24 h; 0 = TNF only, 100 = no-TNF cells;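 active means activation, meaning protection from cell death, of at least 50% relative to plate controls; inactive means activation below 50%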;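 further: necroptosis triggered by 40 ng/mL TNF-alpha added together with compound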
Each line names hits and unclear results; the compound was inactive in the other large screens.

CCCCCCCCCCCCCCCC(=O)OC[C@H](COP(=O)([O-])OCC[N+](C)(C)C)OC(=O)CCCCCCCCCCCCCCC	PERK inh 3.0
Cc1ccc(CNC(=O)/C=C/c2ccccc2Cl)cc1	PERK inh 3.0
COc1cc(/C=N/NC(N)=O)cc(Br)c1OCc1ccccc1C	none
O=C(O)C1CCN(C(=O)NC2CCCCC2)CC1	PERK inh 2.9
COc1ccc(C[C@H]2COC(=O)[C@@H]2Cc2ccc(OC3OC(CO)C(O)C(O)C3O)c(OC)c2)cc1OC (some centres undefined)	Efa HMGR inh 20.1
O=C(NCCCN1CCOCC1)c1cc(C(=O)C2CCCCC2)c[nH]1	none
COc1cccc(C2NC(=O)NC(O)(C(F)(F)F)C2C(=O)c2cccnc2)c1OC (centres undefined)	Efa HMGR inh 18.7
Cc1cccc(NC(=O)c2cnc3sccn3c2=O)c1	none (no result: Rad51 HR inh)
CSc1nc(Sc2ccccc2)c2ccccc2n1	none
CCOC(=O)c1c(C)n(-c2ccc(C)cc2)c2ccc(OCC(O)CN3CCN(C)CC3)cc12 (centres undefined)	none
COc1ccc(C)c2sc(N(CCCN(C)C)C(=O)c3ccc(S(=O)(=O)N(C)C)cc3)nc12	Rad51 HR inh 47
Cc1cccc(N/N=C(\C#N)S(=O)(=O)C(C)(C)C)c1	Efa HMGR inh 17
COc1ccccc1S(=O)(=O)Cc1ccc(C(=O)NCCN2CCCCCC2)o1	Efa HMGR inh 10
CCOn1c(=O)c(=O)n(OC)c2ccccc21	none (no result: Efa HMGR inh)
CCCOC(=O)Nc1cc(OC)ccc1[N+](=O)[O-]	none
Cc1noc(NS(=O)(=O)c2ccc(N3Cc4ccccc4C3=O)cc2)c1C	PERK inh 3.1
O=C(N/C(=C\c1ccc(Br)cc1)C(=O)N1CCCC1)c1ccccc1F	none
O=C1CN(C(=O)CSc2nnc3ccccn23)c2ccccc2N1	Efa HMGR inh 12.2
Cc1ccc(Cc2cnc(NC(=O)c3cccs3)s2)cc1	none
Cc1ccc(C(=O)C2CCN(CC(=O)N3CCN(c4ccc(F)cc4)CC3)CC2)cc1	none
Cc1ccc(S(=O)(=O)ON2C(=O)c3ccccc3C2=O)c(C)c1	Efa HMGR inh 17.1
O=C(NC(=S)Nc1ccc2oc(=O)ccc2c1)c1ccccc1F	PERK inh 3.7 (no result: Efa HMGR inh)
CC1=NN(c2ccc(C)cc2C)C(=O)C1C(c1ccccc1)C1C(=O)N(c2ccc(C)cc2C)N=C1C (centres undefined)	Efa HMGR inh 9.6
Cc1c(O)ccc2c3c(c(=O)oc12)CCC(C)C3 (centres undefined)	none
NC(=S)Nc1nccc(-c2cccs2)n1	Rad51 HR inh 41
COc1cccc(/C=N/NC(=O)C(=O)N2CCCC2)c1O	none
O=C(c1ccc(Cl)cc1)C1CCN(C(=O)NC2CCCCC2)CC1	none
CC(C)(C)c1ccc(N/N=C(\C#N)S(=O)(=O)C(C)(C)C)cc1	none
O=C1CC(C(=O)Nc2cc(Cl)ccc2Cl)n2ncnc2N1 (centres undefined)	none
COC(=O)C(=C/C=C/N1CCOCC1)C(=O)OC	none (no result: Efa HMGR inh)
CC(C)=CCc1cc([C@@H]2CC(=O)c3ccc(O)c(CC=C(C)C)c3O2)ccc1O	none (no result: Efa HMGR inh, PERK inh, L929 necroptosis, TNF necrop inh)
CN(C)CCCNC(=O)c1cc(C(=O)C2CCCCC2)c[nH]1	Efa HMGR inh 17
Cc1ccc(Cl)c(OCC(=O)OCC(=O)NC2CCCc3ccccc32)c1 (centres undefined)	Efa HMGR inh 13
Cc1cccc(NC(=O)c2cnc3ccccn3c2=O)c1	PERK inh 3.1
CC1=C(C(N)=O)S(=O)(=O)c2ccccc21	PERK inh 3.1 (no result: Efa HMGR inh)
Cc1ccc(S(=O)(=O)NNC(=O)CCCCC(=O)NNS(=O)(=O)c2ccc(C)cc2)cc1	Efa HMGR inh 13
CC(C)N(C(C)C)S(=O)(=O)c1ccc(NN)nc1	Rad51 HR inh 43 (no result: Efa HMGR inh)
O=C1c2ccccc2-c2n[nH]c(=O)c3ccc(N4CCCCC4)c1c23	none
COc1ccc(/C=C(/NC(=O)c2ccccc2Cl)C(=O)O)cc1	none
COc1cccc(CC(=O)Nc2nc(-c3cc(OC)ccc3OC)cs2)c1	Efa HMGR inh 12.2
CN(C(=O)CN(c1ccccc1)S(=O)(=O)c1ccc(F)cc1)C1CCS(=O)(=O)C1 (centres undefined)	none (no result: Efa HMGR inh)
Cc1nc2oc3ccccc3c(=O)c2c(=O)n1Cc1ccccc1	TNF necrop inh 60
Cc1ccc(SCC(=O)N2N=CCC2c2ccccc2)cc1 (centres undefined)	TNF necrop inh 68
CC(=NCCCn1ccnc1)c1c(C)[nH]n(-c2ccc([N+](=O)[O-])cc2)c1=O	none
CCCN1C=CC(=C/C=C(\C#N)C(=O)OCC)C=C1	L929 necroptosis 89
COc1ccccc1N1CCN(C(c2cccs2)C(C)NC(=O)c2ccncc2)CC1 (centres undefined)	none (no result: Efa HMGR inh)
CC1(C)CC(=O)C2=C(C1)OC(N)=C(C#N)C21CCN(Cc2ccccc2)CC1	none
CCCCN(C(=O)c1ccc(S(=O)(=O)N(C)C)cc1)c1nc2ccccc2s1	none
CC(=O)Nc1ccc(NC(=O)C(=O)N/N=C/c2cccnc2)cc1	none (no result: Efa HMGR inh)
O=C(Cc1ccc(Cl)cc1)NCCS(=O)c1ccc(Cl)cc1 (centres undefined)	Rad51 HR inh 130
CC(C)=NNC1=NC(C)(C)Cc2ccccc21	none (no result: Efa HMGR inh)
COc1ccc(S(=O)(=O)NCC2CCC(C(=O)NCC(OC)OC)CC2)cc1 (centres undefined)	PERK inh 3.2 (no result: Rad51 HR inh)
CCN(CC)C(=S)NCCc1ccccc1	Efa HMGR inh 12
Cc1onc(-c2c(Cl)cccc2Cl)c1NC(=O)NC1CCSC1 (centres undefined)	none (no result: Efa HMGR inh)
NNc1nc2sc3c(c2c(=O)n1Cc1ccccc1)CCC3	TNF necrop inh 90 (no result: Efa HMGR inh)
Cc1ccc(Cn2nnc3c(=O)n(CC(=O)NCc4ccco4)cnc32)cc1	Efa HMGR inh 19.6
CC(C)CCOc1ccccc1C(N)=O	Efa HMGR inh 9.7
Cc1nn(Cc2ccccc2)c(N)c1C#N	TNF necrop inh 54
Cc1ccc(CSCC(=O)NCc2ccc(F)cc2)cc1	none
Cc1nnc(NC(=O)C2COc3ccccc3O2)s1 (centres undefined)	none
O=C(COC(=O)COc1ccc2ccccc2c1)NC1CCCc2ccccc21 (centres undefined)	none
C(=C\c1ccccc1)/CNCC1CCCO1 (centres undefined)	Efa HMGR inh 11 (no result: Rad51 HR inh)
COc1ccc(C(=O)NCCc2nnc(SCC(=O)Nc3ccccc3F)n2C)cc1	none
CCCNC(=O)CN1C(=O)NC(CCc2ccccc2)C1=O (centres undefined)	Efa HMGR inh 11.7
CC(=O)CC1=NC(C)(C)Cc2ccccc21	Efa HMGR inh 12
CCCCOc1ccc(CC2CCC(=O)NC2=O)cc1 (centres undefined)	none
CN1CCCN(C(=O)CC2(CC(=O)O)CCCC2)CC1	none
COc1ccccc1NC(=O)CSc1nnc(CCC(=O)Nc2ccccc2F)n1C	PERK inh 3.9 (no result: Efa HMGR inh)
COCCCn1c(SCc2nnc(-c3ccc(OC)c(OC)c3)o2)nnc1-c1ccncc1	Efa HMGR inh 9.9
Cc1ccc(S(=O)(=O)NNC(=O)C(=O)NNS(=O)(=O)c2ccc(C)cc2)cc1	none
